Calls of active or inactive are those of the source. No cut-off for these calls is given here.
Molecular target: T1, Phosphatidylinositol 3,4,5-trisphosphate 5-phosphatase 2 (Mus musculus) (UniProt Q6P549)
T1 sequence (whole entry): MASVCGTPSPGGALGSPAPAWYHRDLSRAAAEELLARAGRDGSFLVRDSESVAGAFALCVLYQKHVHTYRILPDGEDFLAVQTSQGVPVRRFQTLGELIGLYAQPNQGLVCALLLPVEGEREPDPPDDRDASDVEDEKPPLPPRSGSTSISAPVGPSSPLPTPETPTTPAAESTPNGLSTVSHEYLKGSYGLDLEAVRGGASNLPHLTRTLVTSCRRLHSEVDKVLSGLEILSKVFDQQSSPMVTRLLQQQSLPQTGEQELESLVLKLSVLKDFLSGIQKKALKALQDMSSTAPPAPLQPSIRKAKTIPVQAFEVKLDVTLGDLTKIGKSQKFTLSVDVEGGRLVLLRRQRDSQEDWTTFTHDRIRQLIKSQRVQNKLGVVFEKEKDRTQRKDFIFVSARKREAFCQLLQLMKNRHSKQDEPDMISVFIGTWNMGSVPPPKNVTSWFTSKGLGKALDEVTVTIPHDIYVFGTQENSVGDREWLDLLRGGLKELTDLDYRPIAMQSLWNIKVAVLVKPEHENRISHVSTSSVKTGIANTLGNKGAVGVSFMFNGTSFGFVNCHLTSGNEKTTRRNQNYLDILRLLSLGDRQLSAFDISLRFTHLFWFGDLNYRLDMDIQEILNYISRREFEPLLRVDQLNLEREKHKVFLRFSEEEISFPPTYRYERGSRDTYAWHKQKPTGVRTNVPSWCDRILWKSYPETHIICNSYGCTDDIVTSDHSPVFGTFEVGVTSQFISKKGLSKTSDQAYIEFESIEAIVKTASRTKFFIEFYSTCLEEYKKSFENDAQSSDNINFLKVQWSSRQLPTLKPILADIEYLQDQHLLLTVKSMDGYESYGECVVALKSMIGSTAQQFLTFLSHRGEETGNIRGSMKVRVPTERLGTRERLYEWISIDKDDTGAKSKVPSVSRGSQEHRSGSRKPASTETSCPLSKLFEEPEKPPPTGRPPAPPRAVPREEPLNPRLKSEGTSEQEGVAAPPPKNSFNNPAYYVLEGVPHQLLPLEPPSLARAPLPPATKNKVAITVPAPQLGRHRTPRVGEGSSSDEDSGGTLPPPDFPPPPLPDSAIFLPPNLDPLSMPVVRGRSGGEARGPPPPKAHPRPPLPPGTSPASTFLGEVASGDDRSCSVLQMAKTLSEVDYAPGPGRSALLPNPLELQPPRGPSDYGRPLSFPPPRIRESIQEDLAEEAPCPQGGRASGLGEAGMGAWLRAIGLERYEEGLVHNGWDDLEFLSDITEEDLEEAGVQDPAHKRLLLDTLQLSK
Assay: Inhibition of SHIP2 in mouse 3T3L1 cells assessed as reduction of TNF-alpha induced decrease in insulin-stimulated Akt phosphorylation at Thr308 at 10 uM treated for 15 mins after TNF alpha challenge for 16 hrs and prior to insulin stimulation measured after 2 hrs by Western blot analysis
Type: cell-based
Conditions: 3T3-L1
Outline: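 3T3-L1 fibroblasts differentiated into adipocytes, then serum-starved 16 h with TNFα 20 ng/mL. Treated with compound 10 µM or 0.1% DMSO for 15 min, then stimulated with 17 nM insulin at 37 °C for 2 h. Cells lysed on ice at pH 7.5 and Thr308 phospho-Akt measured by western blot. Results given as fold change versus TNFα+insulin control. Mean ± SE.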

inhibition: Active
SMILES: O=C(Cc1c(F)cccc1F)Nc1cc(OCc2ccc(Cl)cc2)ccn1

From ChEMBL document CHEMBL2331279, “Rational design and synthesis of 4-substituted 2-pyridin-2-ylamides with inhibitory effects on SH2 domain-containing inositol 5'-phosphatase 2 (SHIP2)” (Eur J Med Chem, 2013)
